Experimental data published in PMC2212267 (The Journal of Experimental Medicine, 1998).
Blank lines part the entries; values can stand above or below the molecule they belong to. Where no end group is shown, it is not given here. 5,6‑carboxyfluorescein = 5,6-carboxyfluorescein

Assays:
[1] = test system: MBP-responsive T cell lines; test: Proliferation responses of MBP-responsive T cell lines; type: cell-based; settings: unpublished data (Rabinowitz, J.D.)
I-A^u [2] = target: T1, I-A^u (Mus musculus, UniProt P06344+P14438); test: Peptide dissociation kinetics from purified MHC protein; type: binding; settings: fluorescein-labeled peptide, pH 5.3, 37°C, HPSEC; Fig. 4 b
T1 sequence (P14438 1-227): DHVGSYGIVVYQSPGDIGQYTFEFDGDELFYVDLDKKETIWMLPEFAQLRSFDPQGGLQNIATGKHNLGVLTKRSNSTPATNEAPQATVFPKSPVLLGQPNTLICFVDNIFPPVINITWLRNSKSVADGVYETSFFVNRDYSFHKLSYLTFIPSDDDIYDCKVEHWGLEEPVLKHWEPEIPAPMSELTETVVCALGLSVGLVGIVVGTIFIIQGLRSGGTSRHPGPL
T1 sequence (P06344 28-263): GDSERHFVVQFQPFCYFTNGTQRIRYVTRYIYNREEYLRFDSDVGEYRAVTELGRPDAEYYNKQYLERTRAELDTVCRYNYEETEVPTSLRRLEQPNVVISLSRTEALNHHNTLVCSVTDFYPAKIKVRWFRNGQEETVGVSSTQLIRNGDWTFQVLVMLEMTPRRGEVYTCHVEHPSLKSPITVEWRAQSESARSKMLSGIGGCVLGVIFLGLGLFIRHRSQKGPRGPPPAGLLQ

I-A^k = I-A^k (Mus musculus, UniProt P01910+P06343); test: FACS binding of biotinylated MBP peptides to live L cell transfectants; settings: β9 mutant I-A^k H9V; among 4A, 4E, 4Y; Fig. 1 a
Sequence of I-A^k (P01910 24-256): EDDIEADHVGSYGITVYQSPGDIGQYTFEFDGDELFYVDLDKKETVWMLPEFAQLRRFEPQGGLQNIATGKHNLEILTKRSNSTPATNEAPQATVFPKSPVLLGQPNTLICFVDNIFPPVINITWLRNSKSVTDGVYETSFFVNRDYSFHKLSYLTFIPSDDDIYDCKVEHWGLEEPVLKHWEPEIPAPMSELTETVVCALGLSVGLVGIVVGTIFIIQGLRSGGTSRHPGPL
Sequence of I-A^k (P06343 28-263): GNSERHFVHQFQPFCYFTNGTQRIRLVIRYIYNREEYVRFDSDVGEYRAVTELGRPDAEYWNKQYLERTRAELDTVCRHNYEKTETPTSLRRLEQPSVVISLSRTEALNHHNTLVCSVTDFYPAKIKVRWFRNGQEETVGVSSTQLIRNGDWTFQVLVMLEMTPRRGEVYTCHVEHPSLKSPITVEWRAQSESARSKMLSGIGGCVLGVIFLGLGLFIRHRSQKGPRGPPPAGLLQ
Procedure, shortened: (§1)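 Live L cell transfectants (wild-type or β9-mutant I-A, 5 × 10^5 cells) washed, then incubated 4 h at 37°C, 7% CO2 with 200 μM biotinylated MBP analogue in RPMI 1640/1% BSA. Washed twice, then streptavidin–Quantum red/PE for 20 min on ice. MHC level read with FITC anti-Aβk,u mAb 10-2.16; propidium iodide viability stain. Net binding is mean fluorescence minus nontransfected L cells plus peptide, divided by FITC signal, then normalized to 4A peptide on wild-type transfectant.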

I-A^u [3] = target: T1, I-A^u; test: as above; settings: wild-type I-A^u; among 4A, 4E, 4Y; Fig. 1 a
Procedure, shortened: as §1

[4] = target: I-A^u class II MHC protein, purified (mouse); test: peptide dissociation kinetics followed by HPSEC with fluorescence detection
[5] = target: I-A^k class II MHC protein, wild type, on L cell transfectants (mouse); test: flow cytometry on cells

- slower dissociation from I-A^u than wild-type MBP Ac1-12 (I-A^u [2]): ~80 fold
Molecule: ISQAVAASQKRPSQRSKY [ova-MBP]
- proliferation responses of a series of MBP-responsive T cell lines [1]: abrogated proliferation responses

Molecule: 4Y: MBP peptide with residue 4 lysine replaced with tyrosine (Ac-ASQYRPSQRHGSK-biotin)
- peptide preference of I-A^k H9V in FACS binding (I-A^k): prefers
- peptide preference of I-A^u in FACS binding (I-A^u [3]): prefers

Molecule: ISQAVAASQYRPSQRSKY [ova-MBP K4Y]
- proliferation responses of a series of MBP-responsive T cell lines [1]: abrogated proliferation responses

- dissociation half-time (t 1/2) [4]: > 200 h
- fold increase in stability of binding over wild-type MBP [4]: > 1000 fold
B1: ova-MBP K4Y, fluorescein-labelled (peptide)
peptide: {5,6‑carboxyfluorescein}-ISQAVAASQYRPSQRSKY

- fold slower dissociation than wild-type MBP Ac1-12 [4]: 80 fold
B2: ova-MBP (NH2-terminally extended MBP peptide), fluorescein-labelled (peptide)
peptide: {5,6‑carboxyfluorescein}-ISQAVAASQKRPSQRSKY

- fold improvement of binding over MBP Ac1-11 4A [5]: 2 fold
- fold improvement of binding over wild-type MBP [5]: > 20 fold
B3: biotinylated MBP Ac1-13 K4E (rat MBP sequence) (peptide)
peptide: Ac-ASQERPSQRHGSK-biotin
